Hits are enriched below; roughly 6.4% of the tested compounds scored in any of these assays.
E coli WT exp = growth inhibitors of wild-type E. coli, primary screen, strain BW25113, expanded library, OD600 | OD600 absorbance | growth inhibition, % at 100 µM | AID 710, 2007 | hit rate 0.15% among 98,000;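 active = growth inhibition above about 50% at one test dose, limit read from the data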;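 also: growth measured after 20 h incubation at 37 °C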
Fibroblast inh = antiproliferative effect on LL 47 fibroblasts – human, LL 47 cells, CellTiter-Glo luminescence, primary screen. hit rate 1.1% among 85,000. AID 719, 2007. LL 47 human lung fibroblast viability, ATP luminescence; active compounds read low. viability, % at 10 µM;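 active = viability at or below 50% in the single dose screen; inactive = viability above 50%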;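 also: compound exposure lasted 72 h before the ATP readout; 100% = median luminescence of untreated cell-only wells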
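Material: human lung fibroblast line LL 47, low passage; Evaluation: viability percentage against median untreated-cell control; Buffer or medium: 15% FBS in IMEM; Incubation: 72 h compound exposure at 37 °C after overnight plating; Dosing: 0.1% DMSO in all compound wells; Measured by: CellTiter-Glo luminescence.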
HUVEC prolif 384 = inhibitors of HUVEC proliferation, primary screen, cell-based, 384-well; CellTiter-Glo luminescence, 72 h; active compounds read low; viability, % at 10 µM (by protocol); hit rate 1.1% among 86,000;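 active = viability at or below 30%; inactive = viability above 30%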;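 also: 100% = median luminescence of DMSO-only cell control wells on each plate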
H69AR growth 86K = proliferation blockers of H69AR lung cancer cells, primary screen, cell-based, human, 86K library; H69AR lung tumor viability, ATP luminescence, 72 h; active compounds read low; viability, % at 10 µM; hit rate 6% among 85,000; AID 598, 2007;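 active = viability at or below 40%; inactive = viability above 40%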;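 also: multidrug resistant small cell line overexpressing MRP-1 efflux transporter; 100% = mean luminescence of untreated control wells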
tolC growth inh = growth inhibitors of E. coli tolC mutant, primary screen, strain BW25113 ΔtolC::kan, 384-well; OD615; growth inhibition, % at 10 µM (by protocol); hit rate 2.2% among 65,000; AID 573, 2007;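 active = growth inhibition at or above a cutoff equal to the mean over every tested compound plus 3 SD, cut at about 60% in these data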;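 also: growth measured after 20 h incubation at 37 °C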
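Test system – E. coli BW25113 ΔtolC::kan, tolC deletion mutant strain · Detection – OD at 615 nm · Buffer or medium – LB with kanamycin 50 µg/mL · Times – 20 h compound exposure of bacteria at 37 °C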
Jurkat tox 60K = cytotoxicity toward Jurkat T cells, primary screen, cytotoxicity control, cell-based, Jurkat E6.1, 60K MLSMR library | inhibition, % at 4 µM | hit rate 1.2% among 56,000 | Jurkat E6.1 viability, ATP luminescence, 48 h;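 active = inhibition above the mean inhibition of all tested compounds plus 3 SD, cut at about 28% in these data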
Starred values were filed as active, the others as inactive; nt = no result shown.

SMILES	E coli WT exp	Fibroblast inh	HUVEC prolif 384	H69AR growth 86K	tolC growth inh	Jurkat tox 60K
O=C(COc1ncnc2ccccc12)N1CCN(S(=O)(=O)c2ccc(Cl)cc2)CC1	-6	95	101	88	-2	4
O=C(CSCc1ccccc1)NNC(=S)Nc1cccc(Cl)c1Cl	7	nt	nt	nt	nt	nt
CCOC(=O)N1CCN(C(=S)Nc2cc(OC)c(OC)cc2C(=O)OC)CC1	-1	nt	nt	nt	nt	nt
COc1ccc(CNC(=O)C2CCC(CNS(=O)(=O)c3cccc4nsnc34)CC2)cc1 (configuration not stated)	-8	55	103	88	nt	nt
Cc1nc2ccc(S(=O)(=O)Nc3ccccc3C)cc2s1	-4	91	67	33*	26	30*
CCCCCCCCS(=O)c1sc2nc(C)cc(C)c2c1N (configuration not stated)	6	96	97	94	nt	nt
O=C(NC1CS(=O)(=O)CC1NCc1ccco1)c1ccccc1 (configuration not stated)	3	92	98	94	-5	2
COc1ccc(CCNC(=O)c2cc3sc(Cl)cc3n2C)cc1OC	0	113	113	109	63*	-1
CC(C)CCNC(=O)C(c1cccnc1)N(CCc1ccccc1)C(=O)Cn1nnc2ccccc21 (configuration not stated)	nt	98	89	78	nt	nt
O=C(c1ccccc1CCc1ccccc1)N1CCN(c2ccccn2)CC1	-3	86	102	69	79*	-1
COCC(=O)n1nc(-c2ccc(Cl)cc2)nc1NCc1ccc(F)cc1	-12	79	58	33*	nt	nt
COc1ccc(S(=O)(=O)N2CCN(CC(=O)Nc3cccc(F)c3)CC2)cc1	-6	104	91	92	6	3
CCOc1ccc2nc(NC(=O)C3CCCN(S(=O)(=O)c4c(C)noc4C)C3)sc2c1 (configuration not stated)	nt	nt	nt	nt	18	7
COc1ccc(S(=O)(=O)N2CCN(CC(=O)Nc3ccc(C)c(F)c3)CC2)cc1	-8	105	99	4.9*	10	-2
CC(=O)c1ccc(N2C(=O)NC3(CCCCC3)C2=O)cc1	-5	98	106	105	14	2
Cc1ccc(-c2nnn(CC(=O)N(CC(=O)NC3CCCC3)c3cnc4ccccc4c3)n2)o1	-23	100	98	76	1	4
COc1cc2c(cc1OC)C(c1ccc(-c3ccc(Cl)c(Cl)c3)o1)=NCC2	-6	71	65	19*	nt	nt
CCN(CC)CCCNc1nc2cc(OC)c(OC)cc2c2nc(-c3ccccc3)nn12	3	1.8*	26*	6.5*	nt	nt
Cc1cccc(NC(=O)c2cc3n(n2)C(C(F)(F)F)CC(c2ccc4c(c2)OCO4)N3)c1 (configuration not stated)	-13	nt	nt	nt	68*	-2
COc1ccc(-c2cc(C#N)nc(N3CCNCC3)n2)cc1	21	2.0*	51	1.4*	nt	nt
N#CC1=C(SCC(=O)c2ccc(Cl)cc2)NC2=C(C(=O)CCC2)C1c1ccco1 (configuration not stated)	-10	54	52	13*	9	nt
Cc1cc(C)nc(-n2nc(C)cc2NC(=O)CN2CCCC(C)C2)n1 (configuration not stated)	6	89	106	63	10	3
C/C(=N\NC(=O)c1cccc(F)c1)c1ccc(Br)s1	-5	nt	nt	nt	nt	nt
O=C(NCc1ccc2c(c1)OCO2)C1CCC(CNS(=O)(=O)c2cccc3nsnc23)CC1 (configuration not stated)	-3	44*	59	96	nt	nt
COc1ccccc1CNC(=O)C1CCCN1S(=O)(=O)c1cccc2cccnc12 (configuration not stated)	1	94	98	84	-4	0
SMILES	E coli WT exp	Fibroblast inh	HUVEC prolif 384	H69AR growth 86K	tolC growth inh	Jurkat tox 60K
Cc1ccc(S(=O)(=O)Oc2ccc(/C=C3\N=C(c4cccc(C)c4)OC3=O)cc2)cc1	-11	nt	nt	nt	nt	nt
CC1(C)Cc2c(C#N)c(SCCOc3ccccc3)nc(N3CCOCC3)c2CO1	-25	85	61	32*	9	nt
O=C(CCC(=O)c1ccc(F)cc1)OC1CCOC1=O (configuration not stated)	0	96	101	95	-17	-3
CC(=O)Oc1ccc(Oc2ccc(-c3noc(C)n3)cc2)cc1	5	69	51	102	14	34*
CC(C)(C)OC(=O)N1CCN(c2ccc(NC(=O)c3cc4ccccc4oc3=O)cc2)CC1	nt	nt	nt	nt	-11	nt
CCSc1nnc(NC(=O)c2cccc(OCc3c(C)noc3C)c2)s1	-6	94	88	96	62*	nt
Cc1cc(C)c(C)c(S(=O)(=O)N2CCN(Cc3nc4ccccc4[nH]3)CC2)c1C	0	98	88	42	nt	nt
O=C(NCc1ccco1)C(c1cccs1)N(C(=O)C1COc2ccccc2O1)c1cccc(O)c1 (configuration not stated)	-8	98	86	83	76*	4
CCN(CC)c1cnn(C/C(=N\OC)c2ccc(Cl)cc2)c(=O)c1Br	-2	84	93	80	nt	nt
Cc1cc(N2CCN(C(c3ccccc3)c3ccccc3)CC2)n2ncnc2n1	1	106	97	79	82*	-2
COc1cc2cc(C(c3nnnn3C(C)(C)C)N3CCc4ccccc43)c(=O)[nH]c2cc1OC (configuration not stated)	12	98	100	78	40	6
CCc1ccc2[nH]c(=O)c(C(c3nnnn3CC3CCCO3)N3CCCc4ccccc43)cc2c1 (configuration not stated)	-17	95	89	20*	9	4
O=C(NC(=S)N(Cc1ccccc1)Cc1ccccc1)c1ccccc1F	-13	nt	nt	nt	nt	nt
CN1CCN(c2ccccc2NC(=O)c2cccc(OCc3ccccc3)c2)CC1	-7	76	8.2*	11*	16	1
CC(C)(C)C(=O)[C@@H]1[C@@H]2C(=O)N(Cc3ccccc3)C(=O)[C@@H]2[C@H]2c3ccccc3C=CN12	-3	101	105	34*	nt	nt
COc1cccc(C(=O)Nc2ccc(-c3nc4ccccc4o3)c(O)c2)c1	-6	79	74	9.5*	19	2
COc1ccc(CCn2c(=S)[nH]c3cc(C(=O)NCc4ccco4)ccc3c2=O)cc1OC	-16	76	7.3*	4.4*	13	-5
COc1ccc(C(c2sc3ncnn3c2O)N2CC(C)OC(C)C2)cc1OC (configuration not stated)	1	88	29*	97	-6	-4
Nc1ccc(C(=O)N2CCCC2)cc1	nt	106	106	97	nt	nt
C(=C1/CCCC2=C1Nc1ncnn1C2c1ccccc1)/c1ccccc1 (configuration not stated)	4	4.1*	13*	0.8*	nt	nt
O=C1OCCC1N1C(=O)c2ccccc2S1(=O)=O (configuration not stated)	4	96	88	88	-10	5
CCCNC(=O)c1cnc(Sc2ncc(C(F)(F)F)cc2Cl)n1C	7	92	88	98	nt	nt
COc1cc(C2C(C(=O)c3ccc(C)o3)=C(O)C(=O)N2c2cc(C)on2)cc(Br)c1O (configuration not stated)	-8	101	101	96	65*	-2

Compound activity from PubChem BioAssay.
